Test results published in ChEMBL document CHEMBL1828498, “Identification and characterization of a novel integrin-linked kinase inhibitor” (J Med Chem, 2011).
Active and inactive are the calls of the source. No cut-off for these calls is given here.

Experiments:
SK-BR-3 = test: Reduction in EGFR concentration in human SKBR3 cells after 24 hrs by Western blot analysis; format: functional, cell-based
Procedure, shortened: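 PC-3 versus stable PC-3/CA-ILK, or SKBR3 versus transient SKBR3/CA-ILK (electroporation, used 48 h after), treated 24 h in 5% FBS medium; immunoblotting with ECL; representative of three experiments.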

MDA-MB-468 = test: Antiproliferative activity against human MDA-MB-468 cells assessed as suppression of cell viability by MTT assay; format: functional, cell-based
Procedure, shortened: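 Cancer lines seeded 5000/well and nonmalignant PrEC/MEC 8000/well in 10% FBS, 24 h before treatment. Compound exposure 24 h in 5% FBS medium, 0.1% final DMSO. MTT (0.25 mg/mL) for 1 h at 37°C, dye solubilized in DMSO, absorbance read at 570 nm. Mean ± SD, n = 6.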

PC-3 [1] = test: Suppression of tumor growth in human PC3 cells xenografted in nude mouse at 50 mg/kg/day, po administered for 35 days relative to control; format: functional
Procedure, shortened: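 Male NCr athymic nude mice, s.c. 0.5 × 10^6 PC-3 cells in 50% Matrigel; established tumors randomized (n=6) to daily oral gavage in 0.5% methylcellulose/0.1% Tween 80 in water, 10 μL/g, 35 days; weekly caliper volume = width² × length × 0.52; mean ± SEM, ANOVA or t-test.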

PC-3 [2] = test: Reduction in YB-1 mRNA expression in human PC3 cells expressing constitutively active ILK after 24 hrs by RT-PCR analysis; format: functional, cell-based
Procedure, shortened: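 PC-3, PC-3/CA-ILK, SKBR3 and SKBR3/CA-ILK cells treated 24 h in 5% FBS medium; total RNA from 1 × 10^6 cells by Trizol, 1 μg reverse-transcribed, then PCR with gene-specific primers and β-actin reference.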

CNC(=O)CCc1cc(-c2ccc(-c3ccc(C(F)(F)F)cc3)cc2)n(-c2ccc(N3CCNCC3)cc2)n1
Activity (SK-BR-3): Dose-dependent effect
IC50 (MDA-MB-468): 1.5 µM
Activity (PC-3 [1]): 62%
Activity (PC-3 [2]): inactive
